Experiment [1] concerns Plasmodium falciparum. Description: Antiplasmodial activity against Plasmodium falciparum 3D7 infected in human RBCs assessed as inhibition of trophozoite to schizont stage transition at 2 and 4 times IC50 measured after 12 hrs by flow cytometric analysis. Type of experiment: functional, organism-based. An outline of the steps:
(§1)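 Synchronised 3D7 cultures received compound at ring (2-4 h), trophozoite (24-26 h) or schizont (36-38 h) stage. Dosing was 4×, 2×, 1× and 0.25× the IC50 estimated from the 3D7 dose-response. Samples were harvested about 12 h later, and stage progression and morphology were monitored by flow cytometry and microscopy.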

Experiment [2] relates to Plasmodium falciparum. Description: Antiplasmodial activity against Plasmodium falciparum 3D7 infected in human RBCs assessed as inhibition of schizont to ring stage transition at 2 and 4 times IC50 measured after 12 hrs by flow cytometric analysis. Type of experiment: functional, organism-based. Put shortly: as §1
A general note: Flow cytometry measures light scatter and fluorescence of single cells or particles in a stream.

For experiment [3], the system named is Plasmodium falciparum. Kind of experiment: Antiplasmodial activity against Plasmodium falciparum 3D7 trophozoite stage infected in human RBCs assessed as reduction in parasitemia after 48 hrs by Hoechst-3342 staining based flow cytometric analysis. In kind it is functional, organism-based. The conditions noted are these: 3D7, 48 h. An outline of the steps:
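Trophozoite-stage 3D7 parasites (~24–26 hpi) were exposed to 1.6 μM to 100 μM compound for 48 h, with DMSO-treated parasites as negative control and chloroquine as positive control. Parasitemia was read by flow cytometry, and IC50 was estimated from the concentration series.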

Experiment [4] deals with Plasmodium falciparum. Description: Antiplasmodial activity against chloroquine-resistant Plasmodium falciparum K1 infected in human RBCs assessed as reduction in parasitemia after 48 hrs by Hoechst-3342 staining based flow cytometric analysis. Type of experiment: functional, organism-based. The conditions noted are these: K1, 48 h. An outline of the steps:
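The K1 strain was screened across a 0–100 μM compound range alongside 3D7, and IC50 values were derived from parasitemia. Giemsa-stained smears from representative experiments were also examined by microscopy for parasite phenotype.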

The next experiment concerns MDCK. Description: Cytotoxicity against MDCK cells assessed as cell viability measured after overnight incubation by MTT assay. In kind it is cell-based. The conditions noted are these: Canis lupus familiaris. An outline of the steps:
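MDCK cells were tested by MTT viability assay at compound concentrations up to 200 μM, alongside controls.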
Background: Formazan colour is commonly taken as a measure of viable cells.

Experiment [5] is described as follows: Selectivity index, ratio of IC50 for MDCK cells to IC50 for Plasmodium falciparum 3D7. Put shortly:
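Ratio computed as […]. The 3D7 IC50 came from trophozoite-stage parasites (~24-26 hpi) incubated 48 h with 1.6-100 μM compound, with DMSO and chloroquine controls. The MDCK IC50 came from the MTT assay tested up to 200 μM.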

Experiment [6] relates to Plasmodium falciparum. Description: Antiplasmodial activity against Plasmodium falciparum 3D7 infected in human RBCs assessed as inhibition of ring to trophozoite stage transition at 0.25 to 4 times IC50 measured after 12 hrs by flow cytometric analysis. Type of experiment: functional, organism-based. Put shortly:
as §1

The subject of experiment [7] is Plasmodium falciparum. Kind of experiment: Antiplasmodial activity against Plasmodium falciparum 3D7 trophozoite stage infected in human RBCs assessed as reduction in parasitemia at 1 to 100 uM after 48 hrs by Hoechst-3342 staining based flow cytometric analysis. In kind it is functional, organism-based. An outline of the steps: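 3D7 parasites at trophozoite stage (~30 hpi) were exposed to 1, 20 and 100 μM compound, with DMSO-treated negative control. Parasitemia was read by flow cytometry after 48 h.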

Experiment [8] deals with Plasmodium falciparum. Description: Antiplasmodial activity against Plasmodium falciparum 3D7 infected in human RBCs assessed as inhibition of trophozoite to schizont stage transition at 0.25 to 4 times IC50 measured after 12 hrs by flow cytometric analysis. Type of experiment: functional, organism-based. Put shortly:
as §1

The test system of experiment [9] is Plasmodium falciparum. Kind of experiment: Antiplasmodial activity against Plasmodium falciparum 3D7 infected in human RBCs assessed as inhibition of schizont to ring stage transition at 1 to 4 times IC50 measured after 12 hrs by flow cytometric analysis. Type of experiment: functional, organism-based. Put shortly:
as §1

Experiment [10] concerns Plasmodium falciparum. Description: Antiplasmodial activity against Plasmodium falciparum 3D7 infected in human RBCs assessed as inhibition of merozoite maturation at schizont stage at IC50 by Giemsa-staining based microscopic analysis. Type of experiment: functional, organism-based.
The subject of experiment [11] is Plasmodium falciparum. Kind of experiment: Antiplasmodial activity against Plasmodium falciparum 3D7 infected in human RBCs assessed as inhibition of ring to trophozoite stage transition at 4 times IC50 measured after 12 hrs by flow cytometric analysis. Type of experiment: functional, organism-based. Put shortly:
as §1

Experiment [12] relates to Plasmodium falciparum. Description: Antiplasmodial activity against Plasmodium falciparum 3D7 infected in human RBCs assessed as inhibition of schizont to ring stage transition at 4 times IC50 measured after 12 hrs by flow cytometric analysis. In kind it is functional, organism-based. An outline of the steps:
as §1

Calls of active or inactive are those of the source. The calls are words filed in the database; no cut-off is given here.

`C(=N\Nc1nncc2ccccc12)/c1c(-c2ccccc2)[nH]c2ccccc12`: the inhibition entry with Plasmodium falciparum [1] and with Plasmodium falciparum [2] was “Active” each time. Further, the IC50 is 3.49 µM in the experiment with Plasmodium falciparum [3], 2.43 µM in the experiment on Plasmodium falciparum [4] and above 200 µM in the experiment with MDCK. Also, the “Ratio IC50” value in [5] came out at 57.31. Further, the inhibition result in the experiment with Plasmodium falciparum [6] is “inactive”.
Turning to `C(=N\Nc1nncc2ccccc12)/C1CC1`, the inhibition result with Plasmodium falciparum [7] is “Active”.
For the molecule `C(=N\Nc1nncc2ccccc12)/c1ccc2c(c1)CCO2`, the inhibition entry with Plasmodium falciparum [7] is “Active”.
Same read-out and setting: with `CS(=O)(=O)c1ccc(/C=N/Nc2nncc3ccccc23)cc1` the entry was “Active”.
For the molecule `Cn1ccnc1/C=N/Nc1nncc2ccccc12`, the inhibition result with Plasmodium falciparum [8] and in the experiment on Plasmodium falciparum [6] was “inactive” throughout. Also, the inhibition entry with Plasmodium falciparum [9] and in the experiment on Plasmodium falciparum [10] was “Active” each time. In addition, the values for the IC50 with Plasmodium falciparum [3], in the experiment on Plasmodium falciparum [4] and in the experiment with MDCK were 3.5 µM, 2.23 µM and above 200 µM, respectively. Also, in experiment [5], the “Ratio IC50” value is on record as 57.22.
`Cc1[nH]c2ccccc2c1/C=N/Nc1nncc2ccccc12`: the inhibition result in the experiment on Plasmodium falciparum [1], in the experiment with Plasmodium falciparum [2] and in the experiment with Plasmodium falciparum [11] was “Active” throughout. In addition, the IC50 with Plasmodium falciparum [3] is 12.2 µM; in the experiment with Plasmodium falciparum [4] it was 5.98 µM; in the experiment with MDCK, above 200 µM. In experiment [5], the “Ratio IC50” value was 16.42.
On to `C(=N\Nc1nncc2ccccc12)/c1c[nH]c2ccccc12`, for which the inhibition result in the experiment on Plasmodium falciparum [8] and with Plasmodium falciparum [6] was “inactive” each time. The inhibition result with Plasmodium falciparum [12] was “Active”. For the same molecule, the IC50 in the experiment on Plasmodium falciparum [3] is 13.7 µM; in the experiment on Plasmodium falciparum [4], 6.66 µM; in the experiment with MDCK, above 200 µM. Besides, in experiment [5], the “Ratio IC50” value was 14.56.
Take `Oc1ccc(Cl)cc1/C=N\Nc1nncc2ccccc12`: the inhibition entry with Plasmodium falciparum [8] and with Plasmodium falciparum [6] was “inactive” in each case. Further, the inhibition entry in the experiment on Plasmodium falciparum [2] and in the experiment on Plasmodium falciparum [10] was “Active” in each case. Moreover, the 50% inhibitory concentration (IC50) in the experiment on Plasmodium falciparum [3] is 1.65 µM; with Plasmodium falciparum [4], 1.69 µM; in the experiment with MDCK it was above 100 µM. Further, the “Ratio IC50” value in experiment [5] was found to be 60.75.
As for `O=c1cc(/C=N/Nc2nncc3ccccc23)oc2ccccc12`, the inhibition entry with Plasmodium falciparum [7] is “Active”.
As to `Cc1cc(/C=N/Nc2nncc3ccccc23)c([N+](=O)[O-])cc1C`, the inhibition result in the experiment on Plasmodium falciparum [7] is “Active”.

The term IC50 denotes the midpoint of a concentration-inhibition curve.

(Values after ChEMBL document CHEMBL3813669, “Synthesis and in vitro evaluation of hydrazinyl phthalazines against malaria parasite, Plasmodium falciparum” (Bioorg Med Chem Lett, 2016).)
